Series [1] can be described thus: Evaluated for the pKa value. Type of series: physicochemical. The method, boiled down: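 Hydrochloride salt titrated to determine the pKa of the ammonium ion. Values for related analogues were estimated by extrapolating the pKa values of the corresponding dimethyl ethers.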
In series [2] the test system is Canis familiaris. As to the kind of experiment: Evaluated for the percentage vasodilation in the renal artery produced by 3000 nmol administered intra-arterially; NA is No Antagonistic activity. Type of series: functional, organism-based. To be noted: Canis lupus familiaris. The method, boiled down:
(§1)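 Anesthetized dogs fitted with an electromagnetic flow probe on the renal artery; a bent 25-gauge needle was inserted proximally into the artery for dosing. Phenoxybenzamine, 5 mg/kg ia, was infused first. A dopamine dose-response curve (11.75, 47, 188 nmol/dog) was run, then rising doses of test agent up to 3000 nmol were injected intra-arterially, each in 0.2 mL.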

Series [3] deals with Canis familiaris. The series can be described thus: Evaluated for the percentage vasodilation in the renal artery produced by 3000 nmol administered intra-arterially. Type of series: functional, Canis lupus familiaris. The essentials:
as §1

Consider 13 compounds from ChEMBL document CHEMBL1122076, “Synthesis of 2-(alkylamino)-5,6- and -6,7-dihydroxy-3,4-dihydroquinazolines and evaluation as potential dopamine agonists” (J Med Chem, 1982).

Activity calls are given as the source filed them. The rule behind the calls is not given here.

As for `NCCc1ccc(O)c(O)c1` [DOPAMINE], the pKa in series [1] came to 9.84. `NC1CCc2cc(O)c(O)cc2C1` (stereo not given): the pKa in series [1] was 9.84. In the case of `CNC1=NCc2c(ccc(O)c2O)N1`, the Vasodilation entry in series [2] is “inactive”. With `CCCN(CCC)C1=NCc2c(ccc(O)c2O)N1`, the Vasodilation result in series [2] is “inactive”. In series [1], `NC1=NCc2cc(O)c(O)cc2N1` yielded a pKa of 12. In addition, the Vasodilation in series [3] is given as 50%. In series [3], `CCCN(CCC)C1=NCc2cc(O)c(O)cc2N1` displayed a Vasodilation of 50%.

As to `COc1cc2c(cc1OC)NC(N)=NC2`, in series [1], the pKa came to 11.1. For `NC1=NCc2c(ccc(O)c2O)N1`, the Vasodilation entry in series [2] was “inactive”. In series [3], `CNC1=NCc2cc(O)c(O)cc2N1` returned a Vasodilation of 50%. With `CN(C)C1=NCc2cc(O)c(O)cc2N1`, in series [2], the Vasodilation result was “inactive”. As to `CN(C)C1CCc2c(ccc(O)c2O)C1` (stereo not given), in series [2], the Vasodilation result was “inactive”. On to `CN(C)C1=NCc2c(ccc(O)c2O)N1`, for which, in series [2], the Vasodilation result is “inactive”. `NC1CCc2c(ccc(O)c2O)C1` (stereo not given): in series [2], the Vasodilation entry was “inactive”. Further, in series [1], the pKa was found to be 9.84.

For orientation: pKa means the negative logarithm of the acid dissociation constant. A low value points to a group that gives up its proton readily.
